ChEMBL document CHEMBL1671691 (Antimicrob Agents Chemother, 2010)
Calls of active or inactive are those of the source. The calls are words filed in the database; no cut-off is given here.

Key:
Influenza A virus [1] = assay: Antiviral activity against Influenza A virus (A/Illinois/10/2009(H1N1)) harboring neuraminidase H275Y mutant infected in MDCK cells from Mill Hill assessed as log reduction in viral titer at 1.6 uM after 24 hrs by immunofluorescent assay; assay type: functional
Outline: (§1)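 Yield reduction in MDCK-ATCC or MDCK-Mill Hill cells infected at MOI ∼0.01. Adsorption 1 h at 4°C, washed, then DMEM with 2 μg/ml TPCK-trypsin and drug. At 24 h, supernatants were titrated by immunofluorescent focus assay on MDCK cells with anti-NP monoclonals and FITC secondary. Titres as log10 FFU per 100 μl; detection limit <10 FFU. Quadruplicate, mean ± SD.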

Influenza B virus [2] = assay: Antiviral activity against oseltamivir-susceptible zanamivir-, adamantane-resistant Influenza B virus (B/Michigan/20/2005) harboring neuraminidase H274Y mutant infected in MDCK cells assessed as inhibition of viral replication after 3 days by microscopic analysis using crystal violet stain; assay type: functional, cell-based
Influenza A virus [3] = assay: microbe, parasite or virus in culture; conditions: (A/Wuhan/395/1995-like (H3N2)), MDCK, 72 h
Influenza B virus [4] = assay: microbe, parasite or virus in culture; conditions: (B/Rochester/01/2001), MDCK, 72 h
Influenza A virus [5] = assay: Antiviral activity against Influenza A virus (A/Illinois/10/2009(H1N1)) harboring neuraminidase H275Y mutant infected in MDCK cells from ATCC assessed as inhibition of viral replication after 3 days by microscopic analysis using crystal violet stain; assay type: functional
Outline: (§2)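 Confluent MDCK-ATCC monolayers infected with virus diluted to give 15–45 plaques/well. Adsorption 1 h at 37°C without drug, then washed. Overlaid with 0.8% agarose in MEM containing drug plus TPCK-trypsin: 3 μg/ml for seasonal viruses, 2 μg/ml for 2009 A(H1N1). Incubated 3 days at 37°C, 5% CO2. Ethanol-fixed, crystal violet-stained, plaques counted. EC50 by curve fit; duplicates on three occasions, mean ± SD.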

Influenza A virus [6] = assay: Antiviral activity against adamantane-resistant zanamivir-,oseltamivir-susceptible Influenza A virus (A/Wisconsin/16/2008(H1N1)) harboring neuraminidase H274Y mutant infected in MDCK cells assessed as inhibition of viral replication after 3 days by microscopic analysis using crystal violet stain; assay type: functional, organism-based; outline: as §2
Influenza A virus [7] = assay: Antiviral activity against adamantane-, zanamivir-susceptible oseltamivir-resistant Influenza A virus (A/New Jersey/15/2007(H1N1)) harboring neuraminidase H274Y mutant infected in MDCK cells assessed as inhibition of viral replication after 3 days by microscopic analysis using crystal violet stain; assay type: functional, organism-based; outline: as §2
Influenza A virus [8] = assay: Antiviral activity against adamantane-resistant zanamivir-,oseltamivir-susceptible Influenza A virus (A/pdm/California/07/2009 (H1N1)) harboring M2 V28I, S31N mutant infected in MDCK cells assessed as inhibition of viral replication after 3 days by microscopic analysis using crystal violet stain; assay type: functional, organism-based, A/California/07/2009(H1N1)
Outline: (§3)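 Plaque reduction on confluent MDCK-ATCC monolayers: pretitrated virus (15–45 plaques per well) adsorbed 1 h at 37°C without drug, then washed with PBS. Agarose overlay (0.8%, in MEM) with drug added, 3 days at 37°C. Cells fixed with 70% ethanol, stained with crystal violet, plaques counted. EC50 from curve fitting, averaged over three separate experiments in duplicate, ± SD.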

[9] = Antiviral activity against adamantane-resistant zanamivir-,oseltamivir-susceptible Influenza B virus (B/Illinois/47/2005) infected in MDCK cells assessed as inhibition of viral replication after 3 days by microscopic analysis using crystal violet stain; assay type: functional, cell-based; conditions: 72 h
Influenza A virus [10] = assay: Antiviral activity against adamantane-resistant zanamivir-,oseltamivir-susceptible Influenza A virus (A/Washington/01/2007(H3N2)) harboring M2 S31N mutant infected in MDCK cells assessed as inhibition of viral replication after 3 days by microscopic analysis using crystal violet stain; assay type: functional, organism-based; outline: as §2
Influenza A virus [11] = assay: Antiviral activity against adamantane-resistant zanamivir-,oseltamivir-susceptible Influenza A virus (A/pdm/Mexico/4604/2009 (H1N1)) harboring M2 V28I, S31N mutant infected in MDCK cells assessed as inhibition of viral replication after 3 days by microscopic analysis using crystal violet stain; assay type: functional, organism-based, Influenza A virus (A/Mexico/4604/2009(H1N1))
Influenza A virus [12] = assay: (§4) Antiviral activity against oseltamivir-susceptible zanamivir-, adamantane-resistant Influenza A virus (A/pdm/Washington/29/2009 (H1N1)) harboring M2 V28I, S31N mutant and neuraminidase H274Y mutant infected in MDCK cells assessed as inhibition of viral replication after 3 days by microscopic analysis using crystal violet stain; assay type: functional, organism-based, Influenza A virus (A/Washington/29/2009(H1N1))
Influenza B virus [13] = assay: Antiviral activity against oseltamivir-susceptible zanamivir-, adamantane-resistant Influenza B virus (B/Rochester/01/2001) harboring neuraminidase D198N mutant infected in MDCK cells assessed as inhibition of viral replication after 3 days by microscopic analysis using crystal violet stain; assay type: functional, organism-based
Influenza A virus [14] = assay: Antiviral activity against Influenza A virus (A/Washington/29/2009(H1N1)) harboring neuraminidase H275Y mutant infected in MDCK cells from ATCC assessed as log reduction in viral titer at 1.6 uM after 24 hrs by immunofluorescent assay; assay type: functional; outline: as §1
Influenza A virus [15] = assay: Antiviral activity against adamantane-resistant zanamivir-,oseltamivir-susceptible Influenza A virus (A/pdm/California/04/2009 (H1N1)) harboring M2 V28I, S31N mutant infected in MDCK cells assessed as inhibition of viral replication after 3 days by microscopic analysis using crystal violet stain; assay type: functional, organism-based, A/California/04/2009(H1N1); outline: as §3
Influenza A virus [16] = assay: Antiviral activity against adamantane-, zanamivir-susceptible oseltamivir-resistant Influenza A virus (A/Georgia/20/2006(H1N1)) harboring neuraminidase H274Y mutant infected in MDCK cells assessed as inhibition of viral replication after 3 days by microscopic analysis using crystal violet stain; assay type: functional, organism-based; outline: as §2
Influenza A virus [17] = assay: Antiviral activity against adamantane-susceptible zanamivir-, oseltamivir-resistant Influenza A virus (A/Brazil/1633/2008(H1N1)) harboring neuraminidase Q136K mutant infected in MDCK cells assessed as inhibition of viral replication after 3 days by microscopic analysis using crystal violet stain; assay type: functional, organism-based
Influenza A virus [18] = assay: Antiviral activity against Influenza A virus (A/Illinois/10/2009(H1N1)) harboring neuraminidase H275Y mutant infected in MDCK cells from ATCC assessed as log reduction in viral titer at 1.6 uM after 24 hrs by immunofluorescent assay; assay type: functional; outline: as §1
Influenza A virus [19] = assay: Antiviral activity against Influenza A virus (A/Washington/29/2009(H1N1)) harboring neuraminidase H275Y mutant infected in MDCK cells from Mill Hill assessed as inhibition of viral replication after 3 days by microscopic analysis using crystal violet stain; assay type: functional
Influenza A virus [20] = assay: Antiviral activity against oseltamivir-susceptible zanamivir-, adamantane-resistant Influenza A virus (A/Texas/12/2007 (clone)(H3N2)) harboring neuraminidase E119I mutant and harboring M2 S31N mutant infected in MDCK cells assessed as inhibition of viral replication after 3 days by microscopic analysis using crystal violet stain; assay type: functional, organism-based, Influenza A virus (A/Texas/12/2007(H3N2))
Influenza A virus [21] = assay: as §4, with “(A/Luhansk/18/2008(H1N1))” for “(A/pdm/Washington/29/2009 (H1N1))”, “neuraminidase H274Y” for “M2 V28I, S31N”, “M2 G34E” for “neuraminidase H274Y”; assay type: functional, organism-based
Influenza A virus [22] = assay: Antiviral activity against adamantane-resistant zanamivir-,oseltamivir-susceptible Influenza A virus (A/New Hampshire/01/2009(H3N2)) harboring M2 S31N mutant infected in MDCK cells assessed as inhibition of viral replication after 3 days by microscopic analysis using crystal violet stain; assay type: functional, organism-based; outline: as §2
Influenza A virus [23] = assay: Antiviral activity against adamantane-resistant zanamivir-,oseltamivir-susceptible Influenza A virus (A/pdm/California/04/2009(H1N1)) harboring M2 V28I, S31N mutant infected in MDCK cells assessed as determination of viral titer in cell culture at 128 uM after 24 hrs by immunofluorescence assay; assay type: functional, organism-based; conditions: A/California/04/2009(H1N1)

`NC(=O)c1nc(F)cnc1O` [FAVIPIRAVIR] gave a log10FFU (Influenza A virus [1]) of 4.5, an EC50 (Influenza B virus [2]) of 5030 nM and an EC50 (Influenza A virus [3]) of 5990 nM. The EC50 (Influenza B virus [4]) was 1400 nM, the log10FFU (Influenza A virus [5]) was 4.21 and the EC50 (Influenza A virus [6]) was 2870 nM. For the same compound, the EC50 (Influenza A virus [7]) was 4900 nM, the EC50 (Influenza A virus [8]) was 1400 nM and the EC50 [9] was 4010 nM. The EC50 (Influenza A virus [10]) was 4460 nM, the EC50 (Influenza A virus [11]) was 1210 nM and the EC50 (Influenza A virus [12]) was 6620 nM. The EC50 (Influenza B virus [13]) was 1720 nM, the log10FFU (Influenza A virus [14]) was 4.2 and the EC50 (Influenza A virus [15]) was 1970 nM. The EC50 (Influenza A virus [16]) was 2550 nM, the EC50 (Influenza A virus [17]) was 830 nM and the log10FFU (Influenza A virus [18]) was 4.9. The log10FFU (Influenza A virus [19]) was 6.32, the EC50 (Influenza A virus [20]) was 3950 nM and the EC50 (Influenza A virus [21]) was 2930 nM. For the same compound, the EC50 (Influenza A virus [22]) was 4080 nM and the Activity (Influenza A virus [23]) was “Active”.
